# Experimental data reported in the EternaBench riboswitch data.
# Tested on: MS2 coat protein
# Test: apparent Kd, MS2 coat protein; higher = weaker binding; RNA-MaP array; FMN 200 µM where present
# Procedure, shortened: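 Stalled E. coli RNA polymerase produced the designs on Illumina sequencing-chip clusters. SNAP-549-labelled MS2 coat protein was added from 0.7 or 1.5 nM, doubling to 3 µM, without and then with constant ligand, in 100 mM Tris-HCl pH 7.5, 80 mM KCl, 4 mM MgCl2, BSA, DTT, yeast tRNA and Tween-20. The apparent Kd is the median of filtered per-cluster fits of green signal normalised to red-channel RNA signal and control-cluster median Fmax.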
# [1] = designed as: OFF switch for flavin mononucleotide, no ligand
# [2] = ligand present: flavin mononucleotide, designed as: OFF switch for flavin mononucleotide
# [3] = designed as: ON switch for flavin mononucleotide, no ligand
# [4] = ligand present: flavin mononucleotide, designed as: ON switch for flavin mononucleotide
Sequence,apparent Kd [1],apparent Kd [2],apparent Kd [3],apparent Kd [4]
AGAUUAUGAGGAUAUCGAGUUUAGUACAUGAGGAUCACCCAUGUUAUCCAGGUCUCGUUUCGAGAAGGCAUGAUUC,33.5 nM,30.9 nM,–,–
AGAUUUGUACAUGAGGAUCACCCAUGUUAAUAGGUGGUUGUCAGAAGGCAUUGAUAGAGUUUUAAUGAGGAUAUGAAUUUACAG,–,–,1000 nM,553 nM
AGCACGAAGAUUAUUAUGAAUAAACAUGAGGAUCACCCAUGUAAGGAUAUCGACUCGAAUAGAGUCGAGAAGGUACAUACGUGC,11 nM,51.8 nM,–,–
AGCAUGCUAGGAUAUACGGGACAUUAGGGUUCGUCGUAUGGACAUGAGGAUCACCCAUGUAGAAGGAGCGUGCA,20.7 nM,44.2 nM,–,–
AGCAUGUAAGGAUAUGCAAGUGGUACGGAUAGUACCAGAAAGCAGAAGGUACAUGAGGAUCACCCAUGUGCUCC,28.2 nM,55.2 nM,–,–
AGCCAACAUGAGGAUCACCCAUGUGUACGUUAUGUAGGAUAUCUGAUGCGCGCGUGCGCAAGAGAAGGACGAGACG,–,–,33.4 nM,21.2 nM
AGCCGGGCCCAGAAGGUGCCAGCGAGAGCUGCACAUGAGGAUCACCCAUGUUGUCGGUGACGACGCAAGGAUAUGGGCCCGGCU,–,–,22.7 nM,7.17 nM
AGCCUACAUGAGGAUCACCCAUGUCAGGAUAUCUCGCGACGUGUCGGGAACACGUUGCAGAGAAGGGACUCGGG,56.4 nM,69.4 nM,–,–
AGCGAGAUAGGCAAGGAUAUGCUGGGUUUCACAUGAGGAUCACCCAUGUCAUAGGUAAUGUCCGAGCAGAAGGUGCAUUCUCUUU,–,–,171 nM,21.7 nM
AGCGAGAUAGGCAAGGAUAUGCUGGGUUUCACAUGAGGAUCACCCAUGUCAUUGGUUAUGUCCGAGCAGAAGGUGCAUUCUCUUU,–,–,338 nM,47.2 nM
AGCGGCGCGGGCCACCGCAGAACCAGAAGGACAUGAGGAUCACCCAUGUAACAAAACAGGGCGGUGUAGGAUAUGGCAGGCUCG,35.9 nM,83.2 nM,–,–
AGCGUCGGCACAGGAUAUGAGAUGCCGGCAGACAUGAGGAUCACCCAUGUAAGCGACCCAGGCAGUCAGAAGGGUGAUCGACAA,–,–,121 nM,65 nM
AGCGUGGAGACAGGAUAUGAGAAUAGAUAGAAAUCAGAAGGGUCACAUGAGGAUCACCCAUGUAAAGUCUUGAGGAUGAGUGAU,86.5 nM,208 nM,–,–
AGCUAAAACGAAGGAUAUACUGACAUGAGGAUCACCCAUGUCUACAUGAUUUAUUGUGAUCACAUGUAGAAGGUCGUACUAACA,–,–,74.4 nM,27.7 nM
AGCUACGUUUCGUAGCAGCUAGGUGAGGAUAUCCUUAACAUGAGGAUCACCCAUGUUUAGCCAUGGGAGAAGGCGCCUAGAAAG,–,–,259 nM,21.5 nM
AGCUACGUUUCGUAGCAGCUAGGUGAGGAUAUUCAAAUUUUCACAUGAGGAUCACCCAUGUAUGUGAAGAAGGCGCCUAGAAAG,–,–,9.58 nM,5.44 nM
AGCUAGUCAGGAUAUACAAACAUGUCGAGAGACGUGAAGGGACAUGAGGAUCACCCAUGUAGAAGGGACUAGCA,59 nM,234 nM,–,–
AGCUAGUCAGGAUAUACGCAAACGAACGAAGCAGUGAAGGGACAUGAGGAUCACCCAUGUAGAAGGGACUAGCA,24.5 nM,140 nM,–,–
AGCUGUGGCCGAGGAUAUCUAUCCAAAAUAACCGAAAUAUAAUCGGACAUGAGGAUCACCCAUGUAGAGAAGGCGGUCUCAGCA,24.3 nM,37 nM,–,–
AGGAAACAUGAGGAUCACCCAUGUAAAAGGUGGUUAGGAUAUGCGAAAAGAAAAAGAAAAGCAGAAGGGACAAGAA,–,–,487 nM,485 nM
AGGAAGUGCCAGAAGGCUCCUGGAAUCCUAGGGAGAGGAUAUGGCACAUGAGGAUCACCCAUGUGGUAGAUCUGUUUCGAAGUG,93.4 nM,31.1 nM,–,–

Sequence,apparent Kd [1],apparent Kd [2],apparent Kd [3],apparent Kd [4]
AGGAUCUCAGUCAGGAUAUGUGUCUUCAAAGUACGGCAGAAGGGACAUGAGGAUCACCCAUGUUAGCCACCUUU,26.6 nM,69.1 nM,–,–
AGGAUUGUGCUAGGAUAUCCAGGUUUGCAGCGAGGAGAAGGAGCACAUGAGGAUCACCCAUGUUCUCAAAGGCCACGGCAAUAU,6.98 nM,13.4 nM,–,–
AGGGAGUUAGGAUAUGCUGCUCGUCACUUGCGUGAUGAGUAGCAGAAGGAACAUGAGGAUCACCCAUGUAAAAA,31.2 nM,30.3 nM,–,–
AGGGAUAAAGGAUAUACAUGAGGAUCACCCAUGUUGAGGAAGGUUAGAGGUGGCGAUAGUAGAAGGUUAGGUAG,89.2 nM,54.7 nM,–,–
AGGUAACAUGAGGAUCACCCAUGUCAGGAUAUCAUAAAGAUUAGAUUAGAGAAGAGGUUGAGAAGGGACUAUAU,44.9 nM,38.4 nM,–,–
AGGUACAUCGGAGGAUAUCAUGUAAAUACAUGAGGAUCACCCAUGUCGAUGGAGACAUCGGAGAUUGAGAAGGCCGAUGUACCG,–,–,152 nM,8.62 nM
AGGUGACAUGAGGAUCACCCAUGUAAGGAUAUACGGUUAGUGGAGAGUUGGAAGAGAGGUAGAAGGUACGGAGC,288 nM,137 nM,–,–
AGGUGACAUGAGGAUCACCCAUGUCAGGAUAUAUACACCGCCGGCGUGAAGCCAGCGGAUAGAAGGGACAAAAU,15.4 nM,16.9 nM,–,–
AGGUGACAUGAGGAUCACCCAUGUCAGGAUAUAUACACUGGCGACGUGACGUCGGCAGAUAGAAGGGACAAAGU,17.2 nM,20 nM,–,–
AGUAAGAUGCAGAAGGUGUCAGCUAGUGCUACGACAUGAGGAUCACCCAUGUACUAGAAACAGUACAAGGAUAUGCAUCUUACA,–,–,56.8 nM,8.32 nM
AGUACUACAGGAUAUACAUGGGUGAUCCUCAUGUCCCUUCUACAUGAGGAUCACCCAUGUAGAAGGGUAGUACA,15.1 nM,11.3 nM,–,–
AGUACUACAGGAUAUACGAGGGAGGUCCACGUGAACCUUUUACAUGAGGAUCACCCAUGUAGAAGGGUAGUACA,68.3 nM,16.5 nM,–,–
AGUACUCAAAGAGUACGCGUAAGCACAUGAGGAUCACCCAUGUAGGAUAUGCUACUCAAAGAGUAGUAGAAGGACAUAUUCCUC,5.85 nM,7.46 nM,–,–
AGUAGAUCAGGAUAUACGUGAAAGGUCAAAGUGUCCAAUAUACAUGAGGAUCACCCAUGUAGAAGGGAUCUACA,24.8 nM,111 nM,–,–
AGUAUCACAGGAUAUACAUGAGUGAAAAAAGUAAAUCCACUACAUGAGGAUCACCCAUGUAGAAGGGUGAUACA,65.7 nM,57.9 nM,–,–
AGUAUGCACGCAGGAUAUACAUGAGGAUCACCCAUGUGGAACAGUGUAGUACUAGUUGAUCCUCAGUAGAAGGGCGGUCAAAUA,47.8 nM,42.7 nM,–,–
AGUCGGAGCAGAGGAUAUAUACAUGAGGAUCACCCAUGUAAAUGAAUAAGCUGGAAACAGCAAGUAUAGAAGGCUGCUCCGACA,14.5 nM,16.2 nM,–,–
AGUCGGAGCAGAGGAUAUAUACAUGAGGAUCACCCAUGUAAAUGAGUAAGCUGGAAACAGCAAGUAUAGAAGGCUGCUCCGACA,18.2 nM,35.1 nM,–,–
AGUCGGAGCAGAGGAUAUUACAUGAGGAUCACCCAUGUAAUAAGAUCAAGCUGGAAACAGCAAUGUAAGAAGGCUGCUCCGACA,16.3 nM,45.6 nM,–,–
AGUCGGCGAGGAUAUACAUGAGGAUCACCCAUGUGAUAGAGUGCACGCGUACGUGUACGUAGAAGGCGCUGACA,11.9 nM,37.7 nM,–,–
AGUCGGCGAGGAUAUACAUGAGGAUCACCCAUGUGAUAGAGUGCACGCGUACGUGUAUGUAGAAGGCGCUGACA,82 nM,748 nM,–,–
